Assay results: ChEMBL document CHEMBL3259792 (Eur J Med Chem, 2014)

Legend:
[1] = target: T1, Human immunodeficiency virus type 1 reverse transcriptase (Human immunodeficiency virus 1, UniProt Q72547); assay: Inhibition of HIV1 wild-type reverse transcriptase using [3H]dTTP by scintillation counting
[2] = system: Human immunodeficiency virus 1; assay: Antiviral activity against HIV1 NL4.3 infected in human MT4 cells assessed as inhibition of virus-induced cell death measured after 5 days of infection by MTT method; type: functional, organism-based; details: Human immunodeficiency virus 1, NL4.3, MT4, 120 h
Method in brief: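 Lymphoid MT-4 cells (NIH AIDS Reagent Program) infected with HIV-1 NL4-3 in the presence of varying compound concentrations. On day 5 post-infection, viable cells were counted by MTT tetrazolium colorimetry. EC₅₀ = concentration inhibiting virus-induced cell death by 50%. Means of two to three independent experiments, each in triplicate.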

[3] = Cytotoxicity against human MT4 cells assessed as cell viability by MTT assay; type: cell-based
Method in brief: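 Mock-infected MT-4 cells exposed to a range of compound concentrations. Viable cells measured by MTT colorimetry at day 5. CC₅₀ = concentration causing 50% death of non-infected cells. Means of two to three independent experiments, each in triplicate.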

[4] = target: Human immunodeficiency virus type 1 reverse transcriptase (Human immunodeficiency virus 1, UniProt Q72547, K103N); assay: Inhibition of HIV1 wild-type reverse transcriptase K103N mutant using [3H]dTTP by scintillation counting
[5] = Selectivity index, ratio of CC50 for human MT4 cells to EC50 for HIV1 NL4.3 infected in human MT4 cells; type: toxicity, cell-based; details: read-out: Ratio CC50/EC50
Method in brief: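 Ratio CC₅₀/EC₅₀. CC₅₀ is from mock-infected MT-4 cells and EC₅₀ from HIV-1 NL4-3-infected MT-4 cells, both read by MTT at day 5 post-infection.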

[6] = system: Human immunodeficiency virus 1; assay: Ratio of EC50 for HIV1 harboring reverse transcriptase […] mutant to EC50 for wild type HIV1 NL4.3; type: functional
Method in brief: (§1)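 Fold change is the EC50 against the named mutant strain divided by the EC50 against wild-type HIV-1 NL4-3. […] Means of 2–3 independent experiments in triplicate.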

[7] = system: Human immunodeficiency virus 1; assay: Antiviral activity against HIV1 harboring reverse transcriptase K103N mutant infected in human MT4 cells assessed as inhibition of virus-induced cell death measured after 5 days of infection by MTT method; type: functional, organism-based; details: Human immunodeficiency virus 1, MT4, 120 h
Method in brief: (§2)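 MT-4 cells infected with the named NNRTI-resistant HIV-1 RT mutant strain, in the presence of a range of compound concentrations. Viable cells counted at day 5 post-infection by tetrazolium (MTT) colorimetry. […] Mean of 2–3 independent experiments, each in triplicate.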

[8] = system: Human immunodeficiency virus 1; assay: Ratio of EC50 for HIV1 harboring reverse transcriptase K103N mutant to EC50 for wild type HIV1 NL4.3; type: functional; method in brief: as §1
[9] = target: Human immunodeficiency virus type 1 reverse transcriptase (Human immunodeficiency virus 1, UniProt Q72547, L100I); assay: Inhibition of HIV1 wild-type reverse transcriptase L100I mutant using [3H]dTTP by scintillation counting
Method in brief: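 RNA-dependent DNA polymerase activity of recombinant RT (2–4 nM) on poly(rA)/oligo(dT) 10:1 with [3H]dTTP (1 Ci/mmol). Incubation at 37 °C. Acid-insoluble radioactivity collected on GF/C filters after 5% cold TCA, counted by scintillation.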

[10] = system: Human immunodeficiency virus 2; assay: Antiviral activity against HIV-2 ROD infected in human CEM cells assessed as protection of cells monitored by giant cell formation by microscopy; type: functional, organism-based; details: Human immunodeficiency virus 2, ISOLATE ROD, CCRF-CEM
Method in brief: (§3)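 Human CEM cultures (~3 × 10⁵ cells/mL) infected with ~100 CCID₅₀ per mL of HIV-1 IIIB or HIV-2 ROD, seeded with serial compound dilutions. Incubated 4 days at 37 °C; syncytium (giant cell) formation scored by microscopy. EC₅₀ = concentration protecting cells from viral cytopathicity by 50%. Means of two to three independent experiments, each in triplicate.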

[11] = system: Human immunodeficiency virus 1; assay: Antiviral activity against HIV1 harboring reverse transcriptase Y181C mutant infected in human MT4 cells assessed as inhibition of virus-induced cell death measured after 5 days of infection by MTT method; type: functional, organism-based; details: Human immunodeficiency virus 1, MT4, 120 h; method in brief: as §2
[12] = system: Human immunodeficiency virus 1; assay: Antiviral activity against HIV1 harboring reverse transcriptase K103N/Y181C double mutant infected in human MT4 cells assessed as inhibition of virus-induced cell death measured after 5 days of infection by MTT method; type: functional, organism-based; details: Human immunodeficiency virus 1, MT4, 120 h; method in brief: as §2
[13] = system: Human immunodeficiency virus 1; assay: Antiviral activity against HIV1 harboring reverse transcriptase […] mutant infected in human MT4 cells assessed as inhibition of virus-induced cell death measured after 5 days of infection by MTT method; type: functional, organism-based; details: Human immunodeficiency virus 1, MT4, 120 h; method in brief: as §2
[14] = system: Human immunodeficiency virus 1; assay: Antiviral activity against HIV1 3B infected in human CEM cells assessed as protection of cells monitored by giant cell formation by microscopy; type: functional, organism-based; details: Human immunodeficiency virus 1, 3B, CCRF-CEM; method in brief: as §3
[15] = target: T1, Human immunodeficiency virus type 1 reverse transcriptase; assay: Inhibition of HIV1 wild-type reverse transcriptase Y181I/Y181C mutant using [3H]dTTP by scintillation counting
[16] = system: Human immunodeficiency virus 1; assay: Ratio of EC50 for HIV1 harboring reverse transcriptase K103N/Y181C double mutant to EC50 for wild type HIV1 NL4.3; type: functional; method in brief: as §1
[17] = system: Human immunodeficiency virus 1; assay: Ratio of EC50 for HIV1 harboring reverse transcriptase Y181C mutant to EC50 for wild type HIV1 NL4.3; type: functional; method in brief: as §1
[18] = system: Human immunodeficiency virus 1; assay: Antiviral activity against HIV1 harboring reverse transcriptase Y188L mutant infected in human MT4 cells assessed as inhibition of virus-induced cell death measured after 5 days of infection by MTT method; type: functional, organism-based; details: Human immunodeficiency virus 1, MT4, 120 h; method in brief: as §2
[19] = system: Human immunodeficiency virus 1; assay: Ratio of EC50 for HIV1 harboring reverse transcriptase Y188L mutant to EC50 for wild type HIV1 NL4.3; type: functional; method in brief: as §1

Structure (SMILES) | IC50 [1] [nM] | EC50 [2] [nM] | CC50 [3] [nM] | IC50 [4] [nM] | selectivity ratio [5] | Ratio EC50 [6] | EC50 [7] [nM] | Ratio EC50 [8] | IC50 [9] [nM] | EC50 [10] [nM] | EC50 [11] [nM] | EC50 [12] [nM] | EC50 [13] [nM] | EC50 [14] [nM] | IC50 [15] [nM] | Ratio EC50 [16] | Ratio EC50 [17] | EC50 [18] [nM] | Ratio EC50 [19]
Cc1cc(C)cc(S(=O)(=O)c2c(C(=O)NCCc3cccc(Cl)c3)[nH]c3ccc(Cl)cc23)c1 | 83 | 4 | 29100 | 5940 | 7270 | 7.8 | 180 | 45 | 10 | > 10000 | 870 | 29100 | 31 | 11 | > 20000 | 7274 | 218 | – | –
Cc1ccc(CNC(=O)c2[nH]c3ccc(Cl)cc3c2S(=O)(=O)c2cc(C)cc(C)c2)cc1 | 50 | 2.1 | 21200 | > 20000 | 10100 | – | 385 | 183 | – | – | 215 | > 21200 | – | – | > 20000 | >10105 | 103 | > 21200 | >10105
Cc1cccc(CCNC(=O)c2[nH]c3ccc(Cl)cc3c2S(=O)(=O)c2cc(C)cc(C)c2)c1 | 190 | 6.2 | > 52000 | > 20000 | > 8380 | 5 | 260 | 42 | 1300 | > 25000 | 1200 | > 51900 | 31 | 7.3 | > 20000 | >8383 | 194 | – | –
Cc1cc(C)cc(CNC(=O)c2[nH]c3ccc(Cl)cc3c2S(=O)(=O)c2cc(C)cc(C)c2)c1 | 7000 | 4.2 | > 52000 | > 20000 | > 12400 | 15 | 180 | 43 | 5900 | > 2000 | > 2000 | > 51800 | 65 | 28 | > 20000 | >12332 | >476 | – | –
Cc1cc(C)cc(S(=O)(=O)c2c(C(=O)NCc3ccc(Cl)cc3)[nH]c3ccc(Cl)cc23)c1 | 57 | 8.2 | > 51300 | 7500 | > 6260 | – | 103 | 13 | – | – | 451 | > 51300 | – | – | > 20000 | >6255 | 55 | > 51300 | >6255
Cc1ccc(CCNC(=O)c2[nH]c3ccc(Cl)cc3c2S(=O)(=O)c2cc(C)cc(C)c2)cc1 | 2000 | 22.9 | > 52000 | > 20000 | > 2270 | – | > 50000 | 2183 | 16200 | > 50000 | 1800 | > 51900 | – | 33 | > 20000 | >2268 | 79 | – | –
Cc1cc(C)cc(S(=O)(=O)c2c(C(=O)NCc3ccc(N(C)C)cc3)[nH]c3ccc(Cl)cc23)c1 | – | 12.1 | 40700 | – | 3360 | – | 322 | 27 | – | – | 1030 | > 40300 | – | – | – | >3332 | 85 | > 40300 | >3332
Cc1ccnc2c1NC(=O)c1cccnc1N2C1CC1 [NEVIRAPINE] | – | 112 | > 18800 | – | – | – | > 3760 | – | – | > 10000 | > 3760 | > 3760 | 60 | – | – | – | – | > 3760 | –
O=C1Nc2ccc(Cl)cc2[C@@](C#CC2CC2)(C(F)(F)F)O1 [EFAVIRENZ] | – | 15.9 | > 15800 | – | – | – | 130 | – | – | > 10000 | 160 | > 317 | 22 | – | – | – | – | 760 | –
Cc1cc(C)cc(S(=O)(=O)c2c(C(=O)NCCc3ccc(Cl)cc3)[nH]c3ccc(Cl)cc23)c1 | 89 | 53.8 | 32400 | 60 | 602 | 3.5 | ≥ 2000 | >=37 | 960 | > 10000 | 1700 | 32400 | 190 | 68 | > 20000 | 602 | 36 | – | –
COc1ccc(CNC(=O)c2[nH]c3ccc(Cl)cc3c2S(=O)(=O)c2cc(C)cc(C)c2)cc1 | 3.7 | 0.21 | 39900 | > 20000 | 190000 | – | 21 | 100 | – | – | 21 | > 39200 | – | – | > 20000 | >186557 | 100 | > 39200 | >186557
Cc1cc(C)cc(S(=O)(=O)c2c(C(=O)NCCc3ccccc3C)[nH]c3ccc(Cl)cc23)c1 | 288 | – | > 52000 | 12400 | > 8380 | 3.2 | 100 | 16 | 200 | > 10000 | – | > 51900 | 20 | 9.1 | > 20000 | >8383 | – | – | –
Cc1cc(C)cc(S(=O)(=O)c2c(C(=O)NCc3ccc([N+](=O)[O-])cc3)[nH]c3ccc(Cl)cc23)c1 | 50 | 2 | > 50200 | 218 | > 25100 | – | 120 | 60 | – | – | 70 | > 50200 | – | – | > 20000 | >25103 | 35 | > 50200 | >25103
Cc1cc(C)cc(S(=O)(=O)c2c(C(=O)NCC(C)c3ccccc3)[nH]c3ccc(Cl)cc23)c1 (racemic) | – | 0.21 | 19900 | – | 94900 | – | 29 | 138 | – | – | 291 | > 19900 | – | – | – | >94938 | 1386 | > 19900 | >94938
Cc1cn([C@H]2C[C@H](N=[N+]=[N-])[C@@H](CO)O2)c(=O)[nH]c1=O [ZIDOVUDINE] | – | 3.7 | > 30600 | – | > 8270 | – | 16 | 4.3 | – | – | 6 | 16 | – | – | – | – | 1.6 | 33 | 8.9
